From ChEMBL document CHEMBL4270599, “Synthesis of a 3'-C-ethynyl-β-d-ribofuranose purine nucleoside library: Discovery of C7-deazapurine analogs as potent antiproliferative nucleosides” (Eur J Med Chem, 2018)

Key:
HOP-62 [1] = assay: Cytotoxicity against human HOP62 cells after 48 hrs by SRB assay; format: functional; conditions: HOP-62, 48 h
UACC-62 = assay: Cytotoxicity against human UACC62 cells after 48 hrs by SRB assay; format: functional; conditions: UACC-62, 48 h
OVCAR-4 [2] = assay: Cytotoxicity against human OVCAR4 cells after 48 hrs by SRB assay; format: functional; conditions: OVCAR-4, 48 h
PC-3 = assay: Cytotoxicity against human PC3 cells after 48 hrs by SRB assay; format: functional; conditions: PC-3, 48 h
MCF7 [3] = assay: Cytotoxicity against human MCF7 cells after 48 hrs by SRB assay; format: functional; conditions: MCF7, 48 h
SR [4] = assay: Growth inhibition of human SR cells assessed as cell growth at 10^-8 M incubated for 48 hrs by sulforhodamine B assay relative to control; format: functional; conditions: read-out: Activity
A549 = assay: Growth inhibition of human A549/ATCC cells assessed as cell growth at 10^-8 M incubated for 48 hrs by sulforhodamine B assay relative to control; format: functional; conditions: A549, 48 h, read-out: Activity
EKVX = assay: Growth inhibition of human EKVX cells assessed as cell growth at 10^-8 M incubated for 48 hrs by sulforhodamine B assay relative to control; format: functional; conditions: read-out: Activity
HOP-62 [5] = assay: Growth inhibition of human HOP62 cells assessed as cell growth at 10^-8 M incubated for 48 hrs by sulforhodamine B assay relative to control; format: functional; conditions: HOP-62, 48 h, read-out: Activity
NCI-H23 [6] = assay: Growth inhibition of human NCI-H23 cells assessed as cell growth at 10^-8 M incubated for 48 hrs by sulforhodamine B assay relative to control; format: functional; conditions: NCI-H23, 48 h, read-out: Activity
SF-268 = assay: Growth inhibition of human SF268 cells assessed as cell growth at 10^-8 M incubated for 48 hrs by sulforhodamine B assay relative to control; format: functional; conditions: SF-268, 48 h, read-out: Activity
SK-MEL-5 = assay: Growth inhibition of human SK-MEL-5 cells assessed as cell growth at 10^-8 M incubated for 48 hrs by sulforhodamine B assay relative to control; format: functional; conditions: SK-MEL-5, 48 h, read-out: Activity
IGROV-1 = assay: Growth inhibition of human IGROV1 cells assessed as cell growth at 10^-8 M incubated for 48 hrs by sulforhodamine B assay relative to control; format: functional; conditions: IGROV-1, 48 h, read-out: Activity
786-0 = assay: Growth inhibition of human 786-0 cells assessed as cell growth at 10^-8 M incubated for 48 hrs by sulforhodamine B assay relative to control; format: functional; conditions: 786-0, 48 h, read-out: Activity
MCF7 [7] = assay: Growth inhibition of human MCF7 cells assessed as cell growth at 10^-8 M incubated for 48 hrs by sulforhodamine B assay relative to control; format: functional; conditions: MCF7, 48 h, read-out: Activity
MDA-MB-231 = assay: Growth inhibition of human MDA-MB-231 cells assessed as cell growth at 10^-8 M incubated for 48 hrs by sulforhodamine B assay relative to control; format: functional; conditions: MDA-MB-231, 48 h, read-out: Activity
CCRF-CEM [8] = assay: Growth inhibition of human CCRF-CEM cells assessed as cell growth at 10^-7 M incubated for 48 hrs by sulforhodamine B assay relative to control; format: functional; conditions: read-out: Activity
NCI-H23 [9] = assay: Growth inhibition of human NCI-H23 cells assessed as cell growth at 10^-7 M incubated for 48 hrs by sulforhodamine B assay relative to control; format: functional; conditions: NCI-H23, 48 h, read-out: Activity
SF-539 = assay: Growth inhibition of human SF539 cells assessed as cell growth at 10^-7 M incubated for 48 hrs by sulforhodamine B assay relative to control; format: functional; conditions: SF-539, 48 h, read-out: Activity
Malme-3M = assay: Growth inhibition of human MALME-3M cells assessed as cell growth at 10^-7 M incubated for 48 hrs by sulforhodamine B assay relative to control; format: functional; conditions: read-out: Activity
ACHN = assay: Growth inhibition of human ACHN cells assessed as cell growth at 10^-7 M incubated for 48 hrs by sulforhodamine B assay relative to control; format: functional; conditions: read-out: Activity
DU-145 [10] = assay: Growth inhibition of human DU145 cells assessed as cell growth at 10^-7 M incubated for 48 hrs by sulforhodamine B assay relative to control; format: functional; conditions: DU-145, 48 h, read-out: Activity
MCF7 [11] = assay: Growth inhibition of human MCF7 cells assessed as cell growth at 10^-7 M incubated for 48 hrs by sulforhodamine B assay relative to control; format: functional; conditions: MCF7, 48 h, read-out: Activity
SR [12] = assay: Growth inhibition of human SR cells assessed as cell growth at 10^-6 M incubated for 48 hrs by sulforhodamine B assay relative to control; format: functional; conditions: read-out: Activity
OVCAR-4 [13] = assay: Growth inhibition of human OVCAR4 cells assessed as cell growth at 10^-6 M incubated for 48 hrs by sulforhodamine B assay relative to control; format: functional; conditions: OVCAR-4, 48 h, read-out: Activity
CCRF-CEM [14] = assay: Growth inhibition of human CCRF-CEM cells assessed as cell growth at 10^-5 M incubated for 48 hrs by sulforhodamine B assay relative to control; format: functional; conditions: read-out: Activity
KM12 = assay: Growth inhibition of human KM12 cells assessed as cell growth at 10^-5 M incubated for 48 hrs by sulforhodamine B assay relative to control; format: functional; conditions: KM12, 48 h, read-out: Activity
OVCAR-5 = assay: Growth inhibition of human OVCAR5 cells assessed as cell growth at 10^-5 M incubated for 48 hrs by sulforhodamine B assay relative to control; format: functional; conditions: OVCAR-5, 48 h, read-out: Activity
DU-145 [15] = assay: Growth inhibition of human DU145 cells assessed as cell growth at 10^-5 M incubated for 48 hrs by sulforhodamine B assay relative to control; format: functional; conditions: DU-145, 48 h, read-out: Activity
[16] = Antiproliferative activity against HMVEC-d cells after 4 days by Coulter counter method; format: cell-based; conditions: Homo sapiens, 96 h
Outline: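 Primary HUVEC, primary HMVEC-d and the HMEC-1 line seeded at 20,000 cells/well in gelatin-coated plates in EC growth medium (EGM2). After overnight incubation, 5-fold compound dilutions added. Cells proliferated four days with compound, then trypsinized and counted by Coulter counter to derive IC₅₀.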

[17] = read-out: LC50 (the source's name)

In the case of `C#C[C@@]1(O)[C@@H](CO)O[C@@H](n2cc(Cl)c3c(N)ncnc32)[C@@H]1O`, the GI50 (HOP-62 [1]; read-out: GI50) is reported as 216 to 299 nM, the TGI (HOP-62 [1]; read-out: TGI) is reported as 1160 to 3350 nM and the CC50 (HOP-62 [1]; read-out: pLC50 (the source's name) (converted)) is reported as greater than 100000 nM. The CC50 (UACC-62; [17]) was greater than 100000 nM, the TGI (UACC-62; read-out: TGI) was 383 nM and the GI50 (UACC-62; read-out: pGI50 (converted)) was 170 nM. For the same compound, the TGI (UACC-62; read-out: pTGI (converted)) was 380 nM, the GI50 (OVCAR-4 [2]; read-out: GI50) was 292 to 358 nM and the CC50 (OVCAR-4 [2]; [17]) was greater than 100000 nM. The TGI (OVCAR-4 [2]; read-out: TGI) was 1980 to 5620 nM, the GI50 (PC-3; read-out: GI50) was 173 to 211 nM and the CC50 (PC-3; [17]) was greater than 100000 nM. For the same compound, the TGI (PC-3; read-out: TGI) was 3520 to 4540 nM, the GI50 (MCF7 [3]; read-out: GI50) was 21.8 to 31.9 nM and the CC50 (MCF7 [3]; [17]) was 5320 to 7110 nM. The TGI (MCF7 [3]; read-out: TGI) was 1040 to 1160 nM, the growth at 0.01 µM (SR [4]) was 107 to 108% and the growth at 0.01 µM (A549) was 98 to 105%. For the same compound, the growth at 0.01 µM (EKVX) was 83 to 89%, the growth at 0.01 µM (HOP-62 [5]) was 88 to 90% and the growth at 0.01 µM (NCI-H23 [6]) was 88 to 89%. For the same compound, the growth at 0.01 µM (SF-268) was 82 to 88%, the growth at 0.01 µM (SK-MEL-5) was 90 to 97% and the growth at 0.01 µM (IGROV-1) was 91 to 94%. For the same compound, the growth at 0.01 µM (786-0) was 80 to 82%, the growth at 0.01 µM (MCF7 [7]) was 67 to 75% and the growth at 0.01 µM (MDA-MB-231) was 88 to 100%. For the same compound, the growth at 0.1 µM (CCRF-CEM [8]) was 76 to 80%, the growth at 0.1 µM (NCI-H23 [9]) was 69 to 73% and the growth at 0.1 µM (SF-539) was 90 to 98%. It also gave a growth at 0.1 µM (Malme-3M) of 79 to 80%, a growth at 0.1 µM (ACHN) of 72% and a growth at 0.1 µM (DU-145 [10]) of 51 to 61%. The growth at 0.1 µM (MCF7 [11]) was 17 to 25%, the growth at 1 µM (SR [12]) was 5 to 6% and the growth at 1 µM (OVCAR-4 [13]) was 5 to 13%. The growth at 10 µM (CCRF-CEM [14]) was 2 to 4%, the growth at 10 µM (KM12) was 5 to 9% and the growth at 10 µM (OVCAR-5) was 13 to 14%. For the same compound, the growth at 10 µM (DU-145 [15]) was 1 to 2% and the IC50 [16] was less than 1.28 nM.
